High-throughput results as filed in PubChem BioAssay.
Tb MetRS inh: Trypanosoma brucei MetRS inhibition; hit rate 0.4% among 360,000; purified T. brucei MetRS, ATP depletion, Kinase-Glo luminescence; inhibition, % at 11.9 µM;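 active = inhibition above a per-plate cutoff of the control wells' mean inhibition plus 3 SD, cut at about 5.5% in these data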;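 note: 0% = DMSO wells median and 100% = median of wells with control inhibitor compound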
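System: purified T. brucei MetRS enzyme / Detection: Kinase-Glo luciferase luminescence reporting remaining unconsumed ATP / Medium: HEPES buffer with MgCl2, KCl, DTT, spermine, BSA, pyrophosphatase / Replication: singlicate, one well per compound / Evaluation: percent inhibition relative to median high and low control wells / Schedule: 2 h aminoacylation at 25 °C after 15 min preincubation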
GRIN3A LBD mod: NR3A (human) ligand-binding domain modulation | AID 1259313 | Tm shift relative to glycine control, % at 25 µM | hit rate 2.5% among 340,000 | NR3A LBD differential scanning fluorimetry, Tm shift; 0% = protein alone, 100% = glycine-bound protein;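 active = melting temperature shift of at least 10% of the positive control shift, at one fixed dose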
EBV gp42 block: inhibitors of Epstein-Barr virus glycoprotein 42; Fluorescence polarization binding assay, mP read-out; inhibition, % (tested at 21.74 µM); hit rate 0.42% among 220,000; AID 1085; in the data active = inhibition above about 50%
Target sequence (Q1HVG2 whole entry, looked up): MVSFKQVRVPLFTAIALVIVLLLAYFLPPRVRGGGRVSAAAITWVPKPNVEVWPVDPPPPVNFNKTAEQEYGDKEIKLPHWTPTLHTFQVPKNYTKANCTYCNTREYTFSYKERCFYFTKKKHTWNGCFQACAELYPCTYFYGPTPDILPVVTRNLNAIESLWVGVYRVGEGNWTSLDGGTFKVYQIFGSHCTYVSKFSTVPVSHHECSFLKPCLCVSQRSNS
MPTP inh: inhibitors of mitochondrial permeability transition pore; isolated mouse mitochondria, Ca2+ swelling absorbance, 30 min; AID 602449; inhibition, % at 10 µM; hit rate 1.4% among 360,000;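 active = inhibition of 50% or more, scaled per plate between neutral and stimulator controls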;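 note: 0% = DMSO wells given calcium and 100% = 1 mM EGTA wells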
WT yeast gro inh: growth inhibition of WT yeast, mitochondrial fusion screen; inhibition, % at 10 µM; mitochondrial fusion phenotypic screen, WT strain; AID 1362; hit rate 2.1% among 190,000; in the data active = inhibition above about 58%; tested in S. cerevisiae
CHOP inh: CHOP inhibition in unfolded protein response | CHO-K1 CHOP-promoter luciferase, tunicamycin-induced, 15-18 h | inhibition, % at 10 µM | hit rate 3.8% among 220,000 | AID 2732;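 active = compounds that reduced the stress-induced luciferase reporter signal by more than about 70% of percent inhibition, limit read from the data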;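 note: 0% = tunicamycin plus vehicle and 100% = wells without tunicamycin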
Rh123 counter: Rhodamine 123 counter-screen of mitochondrial pore hits; shares compounds with MPTP inh; isolated mitochondria, membrane potential, Rhodamine 123 fluorescence; inhibition, % at 10 µM; hit rate 78% among 5,000; AID 624504; in the data active = inhibition above about 22%;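 note: 0% = DMSO vehicle and 100% = positive control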
MPTP abs DR: MPTP inhibition, dose response swelling confirmation; IC50, µM; isolated mitochondria swelling, absorbance; shares compounds with MPTP inh; hit rate 58% among 780; in the data active = IC50 below about 20 µM
MPTP cs DR: counter-screen for mitochondrial permeability transition pore inhibitors, dose response; IC50, µM; hit rate 49% among 780; shares compounds with MPTP inh; isolated mitochondria counterscreen, fluorescence read-out; AID 651564; in the data active = IC50 below about 80 µM
* = called active by the depositor. Sampled rows, rich in hits. Any-hit rate of the full collection: about 6.4%.

`Cc1c(NC(=O)CSCc2ccc(Cl)cc2Cl)cccc1C(=O)O` gave Tb MetRS inh 1, GRIN3A LBD mod 1 and MPTP inh -1.
For CCOc1ccc(C=NN2CCCCCC2)cc1OCC the results were Tb MetRS inh 0, GRIN3A LBD mod 4 and MPTP inh -1.
COc1ccc(OC)c(NC(=O)CSc2ncnc3c2cnn3-c2ccccc2Cl)c1 was read as Tb MetRS inh 0, GRIN3A LBD mod 1, EBV gp42 block -7, MPTP inh 84*, WT yeast gro inh 17, CHOP inh 80* and Rh123 counter 82*.
For Cc1ccc(OCCN2C(=O)CSC2=O)cc1 the results were Tb MetRS inh 0, GRIN3A LBD mod -2, EBV gp42 block -7, MPTP inh 1, WT yeast gro inh 0 and CHOP inh 6.
Screening CCN1/C(=C/c2ccc3cc(C)ccc3[n+]2CC)Sc2ccccc21 returned Tb MetRS inh -1, GRIN3A LBD mod -3, EBV gp42 block -162, MPTP inh 105*, WT yeast gro inh 67, CHOP inh 108* and Rh123 counter 96*.
Cc1nc(OCc2ccccc2)c2ccccc2n1 was read as Tb MetRS inh -2, GRIN3A LBD mod -2, EBV gp42 block -2, MPTP inh 72*, WT yeast gro inh 15, CHOP inh 17, Rh123 counter 15, MPTP abs DR 12* and MPTP cs DR 27*.
O=[N+]([O-])c1ccc(-c2nc3ccc([N+](=O)[O-])cc3[nH]2)cc1 was read as Tb MetRS inh 0, GRIN3A LBD mod -2, EBV gp42 block 75*, MPTP inh 105*, WT yeast gro inh 13, CHOP inh 50 and Rh123 counter 92*.
For CCOC(=O)c1c(C)[nH]c(C(=O)N/N=C/c2cc([N+](=O)[O-])ccc2O)c1C the results were Tb MetRS inh 0, GRIN3A LBD mod -1, MPTP inh 56* and Rh123 counter 11.
CN1CCN(c2ccccc2NC(=O)c2ccc(-c3cccc(Cl)c3)o2)CC1 was read as Tb MetRS inh 0, GRIN3A LBD mod -7 and MPTP inh 0.
`COc1cc(NC(=O)c2cc(Cl)nnc2Cl)cc(OC)c1OC` gave Tb MetRS inh 0, GRIN3A LBD mod 0, EBV gp42 block -3, MPTP inh 0, WT yeast gro inh -17 and CHOP inh -32.
O=C(Nc1ccccc1)N(Cc1ccccc1)CC(O)C(F)(F)F (stereo not drawn) was read as Tb MetRS inh -1, GRIN3A LBD mod 1, EBV gp42 block 1, MPTP inh -4, WT yeast gro inh 19 and CHOP inh -20.
O=C1NC(=O)C(CC(=O)N(Cc2ccco2)C2(C(=O)NC3CCCC3)CCCCC2)N1 (stereo not drawn) was read as Tb MetRS inh -1, GRIN3A LBD mod 3, EBV gp42 block 2, MPTP inh 0, WT yeast gro inh 3 and CHOP inh 27.
For FC(F)(F)c1cccc(NC(=S)NCc2ccc(Cl)cc2)c1 the results were Tb MetRS inh 0, GRIN3A LBD mod 20*, EBV gp42 block 2, MPTP inh 78*, WT yeast gro inh 75*, CHOP inh 95* and Rh123 counter 88*.
Cc1ccc(S(=O)(=O)N2[C@H](c3cccc(Cl)c3)CC(=O)[C@@H]3CN(S(=O)(=O)c4ccccc4C)[C@H](c4ccc(Cl)cc4)C[C@@H]32)cc1 was read as Tb MetRS inh -1, MPTP inh 81* and Rh123 counter 69*.
`O=C(Nc1cccc(Cl)c1)c1cccc(Oc2ccc([N+](=O)[O-])cc2Cl)c1` gave Tb MetRS inh -2, GRIN3A LBD mod 8, EBV gp42 block -3, MPTP inh 86*, WT yeast gro inh 36, CHOP inh 67 and Rh123 counter 97*.
Screening COc1ccc(NS(=O)(=O)c2ccc3nc(COc4ccc(Cl)c(C)c4)[nH]c3c2)cc1 returned Tb MetRS inh -1, GRIN3A LBD mod 29*, EBV gp42 block -9, MPTP inh 67*, WT yeast gro inh 8, CHOP inh 62 and Rh123 counter 66*.
Screening CC1CCN(S(=O)(=O)c2ccc3ncn(CC(=O)N4CCN(C)CC4)c(=O)c3c2)CC1 returned Tb MetRS inh -1, GRIN3A LBD mod -2, EBV gp42 block 3, MPTP inh -1, WT yeast gro inh -13 and CHOP inh 7.
Screening CC(C)(C)c1cc(NC(=O)Nc2ccc(Br)cc2Cl)no1 returned Tb MetRS inh 0, GRIN3A LBD mod -3, EBV gp42 block 4, MPTP inh 7, WT yeast gro inh 8 and CHOP inh 9.
O=C(Nc1ccccc1)Nc1cccc2ccccc12 was read as Tb MetRS inh 0, GRIN3A LBD mod 4, EBV gp42 block -15, MPTP inh 71*, CHOP inh 9 and Rh123 counter 75*.
`Cc1cc2nc(CCN(C(=S)NCC(C)C)C3CCCC3)[nH]c2cc1C` gave Tb MetRS inh 0, GRIN3A LBD mod -3, EBV gp42 block 9, MPTP inh 85*, CHOP inh 43 and Rh123 counter 84*.
`Cc1ccc(NC(=S)NC(NC(=O)c2ccccc2)C(Cl)(Cl)Cl)c(C)c1` (stereo not drawn) gave Tb MetRS inh -1, GRIN3A LBD mod 15*, EBV gp42 block -4, MPTP inh 73*, WT yeast gro inh 30, CHOP inh 55 and Rh123 counter 81*.
`Cc1nn(CC(=O)NCCCN2CCC(Cc3ccccc3)CC2)c(=O)c2cc(-c3ccccc3)nn12` gave Tb MetRS inh 0, GRIN3A LBD mod 0, MPTP inh 74*, Rh123 counter -6, MPTP abs DR inactive and MPTP cs DR >80.
O=C(NCCc1ccccc1)C1CCC(Cn2c(=O)c3ccccc3n(Cc3cccc(Cl)c3)c2=O)CC1 (stereo not drawn) was read as Tb MetRS inh -1, GRIN3A LBD mod 0 and MPTP inh 4.
`CCOc1ccc(S(=O)(=O)N2CCN(c3ccccc3)CC2)c2cccnc12` gave Tb MetRS inh -1, GRIN3A LBD mod 2, EBV gp42 block 4, MPTP inh -3, WT yeast gro inh 10 and CHOP inh 6.
For COc1ccc(C)c2sc(N(CCCN(C)C)C(=O)CS(=O)(=O)c3ccc(F)cc3)nc12 the results were Tb MetRS inh 0, MPTP inh 85*, Rh123 counter -18, MPTP abs DR 5.7* and MPTP cs DR >80.
Screening CCOC(=O)CSc1nc(C)cc(C)c1C#N returned Tb MetRS inh -1, GRIN3A LBD mod -1, EBV gp42 block -14, MPTP inh 5, WT yeast gro inh -7 and CHOP inh -1.
